Source: ChEMBL document CHEMBL2203159, “Synthesis and structure-activity relationships of fibrate-based analogues inside PPARs” (Bioorg Med Chem Lett, 2012)

Assays:
[1] = molecular target: T1, Peroxisome proliferator-activated receptor alpha (Homo sapiens, UniProt Q07869); test: Transactivation of human GAL4-fused PPARalpha ligand binding domain transfected in HEK293 cells after 18 hrs by dual luciferase reporter gene assay; assay type: cell-based
T1 sequence (Q07869 whole entry): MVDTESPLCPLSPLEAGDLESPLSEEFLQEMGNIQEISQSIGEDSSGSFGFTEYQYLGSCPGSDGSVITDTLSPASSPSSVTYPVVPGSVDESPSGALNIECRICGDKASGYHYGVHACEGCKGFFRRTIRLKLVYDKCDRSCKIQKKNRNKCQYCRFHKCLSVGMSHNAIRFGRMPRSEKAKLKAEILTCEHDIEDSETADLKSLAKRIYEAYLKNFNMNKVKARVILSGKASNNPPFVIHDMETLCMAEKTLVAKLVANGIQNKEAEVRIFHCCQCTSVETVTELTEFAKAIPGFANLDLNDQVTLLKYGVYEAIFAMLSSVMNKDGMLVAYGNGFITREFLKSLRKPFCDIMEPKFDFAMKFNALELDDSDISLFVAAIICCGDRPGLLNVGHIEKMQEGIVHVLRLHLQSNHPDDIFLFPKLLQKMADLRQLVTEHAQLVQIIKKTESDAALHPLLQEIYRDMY
How it was run: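 HEK293 cells carried a GAL4–PPAR chimera and a GAL4-responsive luciferase reporter in a transactivation assay. Compounds were tested at 1 to 150 µM in at least two separate experiments, and results are given ± SEM.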

[2] = molecular target: T2, Peroxisome proliferator-activated receptor gamma (Homo sapiens, UniProt P37231); test: Transactivation of human GAL4-fused PPARgamma ligand binding domain transfected in HEK293 cells after 18 hrs by dual luciferase reporter gene assay; assay type: cell-based
T2 sequence (P37231 whole entry): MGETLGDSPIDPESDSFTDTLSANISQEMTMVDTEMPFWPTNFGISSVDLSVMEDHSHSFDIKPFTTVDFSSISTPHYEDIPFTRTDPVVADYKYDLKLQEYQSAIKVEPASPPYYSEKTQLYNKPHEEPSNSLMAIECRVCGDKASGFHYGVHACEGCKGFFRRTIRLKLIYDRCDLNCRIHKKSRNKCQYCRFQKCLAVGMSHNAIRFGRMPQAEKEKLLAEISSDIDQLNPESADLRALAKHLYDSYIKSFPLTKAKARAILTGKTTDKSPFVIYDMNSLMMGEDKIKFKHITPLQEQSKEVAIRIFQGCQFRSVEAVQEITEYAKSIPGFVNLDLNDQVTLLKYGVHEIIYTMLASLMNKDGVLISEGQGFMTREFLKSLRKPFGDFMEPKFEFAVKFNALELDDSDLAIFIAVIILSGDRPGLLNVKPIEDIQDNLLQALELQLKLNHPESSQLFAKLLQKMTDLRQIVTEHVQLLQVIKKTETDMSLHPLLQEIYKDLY

[3] = molecular target: T3, Peroxisome proliferator-activated receptor alpha (Homo sapiens) (UniProt Q07869); test: Transactivation of human GAL4-fused PPARalpha ligand binding domain transfected in HEK293 cells at 150 uM after 18 hrs by dual luciferase reporter gene assay relative to clofibric acid; assay type: cell-based
T3 sequence (whole entry): T1 sequence (Q07869 whole entry)
How it was run: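 This is a GAL4–PPAR transactivation assay in HEK293 cells with a GAL4-responsive luciferase reporter, run in at least two separate experiments. Efficacy is the percentage of the maximum fold induction obtained with the reference agonist clofibric acid. Results are given ± SEM.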

[4] = molecular target: T3, Peroxisome proliferator-activated receptor alpha (Homo sapiens); test: Transactivation of PPARalpha in human HepG2 cells assessed as increase in CPT1A mRNA expression after 48 hrs by RT-qPCR analysis

Compound	EC50 ([1]; hek293)	EC50 ([2]; read-out: EC50) [µM]	EC50 ([1]; read-out: EC50) [µM]	%max [3] [%]	EC50 ([2]; hek293)	Activity [4]
CC(C)(Oc1ccc(COc2ccc(/N=N/c3ccccc3)cc2)cc1)C(=O)O			5.6	350		
CC(C)(Oc1ccc(CO)cc1)C(=O)O		30	34.5	119		
CC(C)(Oc1ccc(COc2ccc(/C=C/c3ccccc3)cc2)cc1)C(=O)O		6	40.5	156		
CC(C)(Oc1ccc(COc2ccc(C(=O)/C=C/c3ccccc3)cc2)cc1)C(=O)O	Not Active				Not Active	
CC(C)(Oc1ccc(CCO)cc1)C(=O)O			75.1	94	Not Active	
CC(C)(Oc1ccc(COc2ccc(C(=O)c3ccccc3)cc2)cc1)C(=O)O	Not Active	5.4				
CC(C)(Oc1ccc(CCOc2ccc(C(=O)/C=C/c3ccccc3)cc2)cc1)C(=O)O		5.9	64	118		
CC(C)(Oc1ccc(Cl)cc1)C(=O)O [CLOFIBRIC ACID]					Not Active	
CCc1ccc(CCOc2ccc(CC3SC(=O)NC3=O)cc2)nc1 (configuration not stated) [PIOGLITAZONE]	Not Active					
CC(C)(Oc1ccc(COc2ccc(Oc3ccccc3)cc2)cc1)C(=O)O	Not Active	0.8				

Now from value to molecule:

EC50 ([1]; hek293)	EC50 ([2]; read-out: EC50) [µM]	EC50 ([1]; read-out: EC50) [µM]	%max [3] [%]	EC50 ([2]; hek293)	Activity [4]	Compound
Not Active	54.6					CC(C)(Oc1ccc(CCOc2ccc(C(=O)c3ccccc3)cc2)cc1)C(=O)O
	7.9	45.8	100			CC(C)(Oc1ccc(CCCOc2nc3ccccc3s2)cc1)C(=O)O
	10	42.8	81			CC(C)(Oc1ccc(CCCOc2ccc(/N=N/c3ccccc3)cc2)cc1)C(=O)O
		30.6	181	Not Active		CC(C)(Oc1ccc(CCCO)cc1)C(=O)O
	0.8	9.9	125			CC(C)(Oc1ccc(CCCOc2ccc(/C=C/c3ccccc3)cc2)cc1)C(=O)O
Not Active	0.8					CC(C)(Oc1ccc(CCCOc2ccc(C(=O)/C=C/c3ccccc3)cc2)cc1)C(=O)O
Not Active	75.2					CC(C)(Oc1ccc(CCCOc2ccc(Oc3ccccc3)cc2)cc1)C(=O)O
	1.4	0.6	158		Dose-dependent effect	CC(C)(Oc1ccc(CCOc2ccc(/N=N/c3ccccc3)cc2)cc1)C(=O)O
	12.6	11.6	81			CC(C)(Oc1ccc(CCOc2ccc(/C=C/c3ccccc3)cc2)cc1)C(=O)O
Not Active	5.8					CC(C)(Oc1ccc(CCCOc2ccc(C(=O)c3ccccc3)cc2)cc1)C(=O)O
Not Active	6.9					CC(C)(Oc1ccc(CCOc2ccc(Oc3ccccc3)cc2)cc1)C(=O)O
	39.3	18.3	169			CC(C)(Oc1ccc(CCOc2nc3ccccc3s2)cc1)C(=O)O
	32	44.6	125			CC(C)(Oc1ccc(COc2nc3ccccc3s2)cc1)C(=O)O
